Source: PubChem BioAssay
EP2 mod – EP2 receptor (human) modulation; EP2-expressing cells, cAMP HTRF FRET, PGE2 co-stimulation; induction, % at 25 µM; 260,000 compounds, 0.83% hits; AID 940;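 active = compounds whose cAMP rise, as percent of the full-agonist control response, exceeds 60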;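 also: rat C6 glioma line stably carrying human EP2 under a CMV promoter; the protocol text gives 20 µM as final concentration; 100% = response of wells given 1 µM PGE2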
Target sequence (P43116 whole entry, looked up): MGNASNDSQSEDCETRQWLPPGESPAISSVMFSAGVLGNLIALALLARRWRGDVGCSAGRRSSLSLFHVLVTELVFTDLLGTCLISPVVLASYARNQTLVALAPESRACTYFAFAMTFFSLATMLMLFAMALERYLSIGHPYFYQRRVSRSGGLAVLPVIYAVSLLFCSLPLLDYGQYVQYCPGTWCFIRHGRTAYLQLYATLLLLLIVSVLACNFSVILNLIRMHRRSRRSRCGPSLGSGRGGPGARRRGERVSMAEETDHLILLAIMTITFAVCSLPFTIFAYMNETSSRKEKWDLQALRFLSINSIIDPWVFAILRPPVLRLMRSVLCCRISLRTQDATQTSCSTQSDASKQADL
PGE2 EP2 inh – EP2 receptor (human) inhibition; C6 glioma cells expressing human EP2, cAMP TR-FRET; cells stimulated with saturating PGE2; inhibition, % at 25 µM; 260,000 compounds, 0.52% hits; AID 1422;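 active = percent inhibition above 40 after rounding to a whole number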;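 also: rat C6 glioma host cells with rolipram phosphodiesterase inhibitor present; the protocol text gives 20 µM as final concentration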
Hsp70 act – switches on Hsp70 transcription; HeLa Hsp70 promoter luciferase reporter, luminescence; scaled: vehicle 0, proteasome-inhibitor control 100%; activation, % at 10 µM; 200,000 compounds, 0.04% hits; AID 1203;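 active = activation above the mean across all tested compounds plus 3 SD, cutoff set per campaign, cut at about 5.5% in these data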;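 also: 100% = MG132 at 30 µM as the positive control and 0% = DMSO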
Dynein transport – blocks dynein driven cargo transport along microtubules; 3617.4 mouse cells, GR-EGFP nuclear translocation imaging; test concentration mostly 20 µM; stimulated with dexamethasone, 1 µM; stronger effect = lower value; 220,000 compounds, 0.47% hits; z-score, hits read low;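 active = plate z-score of nuclear minus cytoplasmic receptor signal below a set negative limit, without overly bright fluorescence or cell loss, cut at about -3.5 in these data, passing the limit was not always enough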;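 also: z-score of nuclear minus cytoplasmic ring GR-EGFP intensity difference per well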
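medium = tetracycline-free induction medium containing charcoal-stripped FBS | also added = 1.0 µM final dexamethasone stimulus | schedule = 48 h induction, 1 h compound, 30 min dex at 37 °C | technique = fixed, Hoechst-stained cells imaged at 10x for EGFP | measure = GR-EGFP nuclear translocation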
* = called active by the depositor; . = no result shown; ! = a repeat was not active. A selection: hits, their analogues and other compounds. The true share with any hit is near 1.7%.

SMILES | EP2 mod | PGE2 EP2 inh | Hsp70 act | Dynein transport
O=S1(=O)N[C@H]2CC[C@H]3NS(=O)(=O)N[C@H]4CC[C@@H](N1)N4S(=O)(=O)N23 | 26.8 | 45.3* | . | .
COC(=O)/C(=C/c1c[nH]c2ccccc12)[N+](=O)[O-] | -48.3 | 140.6* | -0.3 | -1.8
O=C(CSc1nc(-c2ccco2)cc(C(F)(F)F)n1)N1CCCCC1 | -21.1 | 32.7 | . | .
CC(C)C(NC(=O)OC(C)(C)C)C(=O)N1CCCC1C(N)=O (configuration not stated) | -0.7 | 12.9 | . | .
COc1ccc(OC)c(C(c2nnnn2C2CCCC2)N2CCN(c3ccccc3F)CC2)c1 (configuration not stated) | 65.8*! | 4.8 | 0.1 | -0.103
CC(CCC(=O)O)(c1cc(Br)c(O)c(Br)c1)c1cc(Br)c(O)c(Br)c1 | 48.5 | 39.7* | . | .
Cc1cc2cc(CN(CCCO)C(=S)NCCc3ccccc3)c(=O)[nH]c2cc1C | -32.8 | 14.0 | . | .
CCc1ccc(OCc2n[nH]c(=S)n2Cc2ccccc2)cc1 | 31.1 | 4.4 | 0.1 | -0.141
CCOc1ccc(C2C(C(C)=O)=C(O)C(=O)N2CCOC)cc1 (configuration not stated) | 4.5 | 8.6 | . | .
Nc1ncnc2nc(-c3ccc(C[P+](c4ccccc4)(c4ccccc4)c4ccccc4)cc3)[nH]c12 | 25.3 | 40.5* | . | .
Clc1ccc2c(c1)c1cc(Cl)ccc1n2CN1CCOCC1 | 64.4* | 1.6 | -0.4 | 0.271
Cc1ccc2oc(=O)n(CCOc3ccccc3C)c2c1 | 41.8 | 12.8 | -0.2 | 0.245
O=C(Nc1ccc(-c2noc(CCc3ccccc3)n2)cc1)c1cccnc1 | 10.8 | 75.8* | -0.2 | -0.951
Nc1c(C(=O)c2ccc3c(c2)OCO3)sc2nc(-c3cccnc3)cc(C(F)(F)F)c12 | 28.7 | 13.5 | . | .
O=C(CSc1nnc(-c2ccncc2)o1)N(C1CCCCC1)C1CCCCC1 | 43.1 | 11.9 | . | .
O=c1c2oc3ccccc3c2[nH]c(=S)n1-c1ccc(F)cc1 | 64.6* | 15.3 | -0.3 | -0.808
Cc1nc2cc(NC(=O)/C=C/c3ccc(N(C)C)cc3)ccc2s1 | -117.3 | 82.3* | . | .
COc1ccc(-c2csc(N(CC3CCCO3)C(=O)c3ccc(C)cc3)n2)cc1 (configuration not stated) | 34.5 | 5.1 | -0.2 | -0.32
CCNC(=S)/N=C(/Nc1ccc(OC)cc1)Nc1nc(C)cc(C)n1 | 15.2 | 13.8 | . | -0.00537
COc1ccc2c(c1OC)C(=O)O[C@@H]2[C@H]1c2c(cc3c(c2OC)OCO3)CCN1C | 61.3*! | 10.2 | -0.4 | -0.878
CC1(C)O[C@H]2[C@@H](O1)[C@@H](On1nnc3ccc(Cl)cc31)O[C@@H]2[C@@H]1COC(C)(C)O1 | 26.0 | 52.0* | . | .
COCCn1c(SCCOc2ccccc2)nc2ccccc2c1=O | 64.1* | 7.5 | -0.3 | -1.09
C[C@]12CCC(=O)C=C1CC[C@@H]1[C@@H]2[C@@H](O)C[C@@]2(C)[C@H]1CC[C@]2(O)C(=O)COC(=O)CCC(=O)O | 33.3 | 15.5 | -0.4 | -1.28
NC(N)=Nc1ccc(-c2ccc(N=C(N)N)cc2)cc1 | 17.1 | 48.5* | . | .
CC(=O)O[C@@H]1CC[C@]2(C)C(=C[C@H]([C@@H]3C=C4C[C@@H](OC(C)=O)CC[C@]4(C)C4=C3[C@@H]3C[C@@H]5O[C@@]6(CC[C@H](C)CO6)[C@@H](C)[C@@H]5[C@@]3(C)CC4)C3=C2CC[C@@]2(C)[C@@H]4[C@@H](C)[C@]5(CC[C@H](C)CO5)O[C@@H]4C[C@H]32)C1 | 20.1 | 40.4* | . | .
SMILES | EP2 mod | PGE2 EP2 inh | Hsp70 act | Dynein transport
COc1ccccc1N1CCN(C(c2nnnn2C2CCCC2)C(C)C)CC1 (configuration not stated) | 7.2 | 9.4 | . | .
O=C1c2ccccc2C(Nc2cccc(C(F)(F)F)c2)N1Cc1ccco1 (configuration not stated) | 60.7* | 20.6 | -0.1 | -1.23
CCCc1ccc(Oc2cn[nH]c2-c2ccc(O)c(C)c2O)cc1 | -16.8 | 53.0* | -0.2 | -0.521
CSc1nc(-c2cccs2)c(C#N)c(=O)[nH]1 | 59.2 | 14.4 | . | -0.805
COc1ccccc1CNC(=O)c1ccc(OCc2c(C)noc2C)c(OC)c1 | -41.7 | 14.3 | 0.0 | -1.08
CC1(C)OC(=O)C(=Cc2ccc(-c3ccc(S(N)(=O)=O)cc3)o2)C(=O)O1 | -87.5 | 43.5* | -0.1 | -0.505
O=C(O)c1ccc(CSc2nnc(-c3ccccc3)n2-c2ccccc2)cc1 | 25.4 | 7.9 | . | -0.851
Cc1cc(C(=O)NCCCN(C)C)c2ccccc2n1 | 2.6 | 5.3 | -0.4 | 0.788
O=C(Nc1ccc2nc(-c3ccccc3)oc2c1)c1ccco1 | -39.3 | 42.3*! | 0.1 | 0.163
Cc1cc2c(cc(C(=O)OC(C(=O)NC(C)(C)C)c3ccccn3)n2C)o1 (configuration not stated) | -31.0 | 20.5 | . | .
O=C(NCC1CC1)c1ccc(Nc2nc3ccc(Br)cc3[nH]2)cc1 | -44.5 | 74.2* | 0.1 | 0.428
COc1cccc(NC(=O)C2CC(=O)N(C)C(=Nc3cccc(F)c3)S2)c1 (configuration not stated) | -43.1 | 7.0 | 0.5 | -0.0404
CC(C)(C)c1ccc(C(=O)NC2CCN(CC(=O)Nc3ccc4c(c3)OCCO4)CC2)cc1 | 3.6 | 5.5 | . | .
O=C1OC(c2ccc(O)c(-c3ccccc3)c2)(c2ccc(O)c(-c3ccccc3)c2)c2c(Cl)c(Cl)c(Cl)c(Cl)c21 | 3.9 | 46.9* | . | .
Cc1cc(C)n(C(=O)CCCCCCCCC(=O)n2nc(C)cc2C)n1 | 60.8* | 0.8 | 0.3 | -0.894
COCCc1ncc(CNC2(c3ccc(Cl)cc3)CC2)cn1 | -17.6 | 9.0 | . | .
